Test results reported in ChEMBL document CHEMBL1144836, “Constituents of the sea cucumber Cucumaria okhotensis. Structures of okhotosides B1-B3 and cytotoxic activities of some glycosides from this species” (J Nat Prod, 2008).

What was measured:
[1] = tested on: HeLa; assay: Cytotoxicity against human HeLa cells; assay type: functional, cell-based
Summary of the method: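 HeLa cells seeded at 6000 cells/well and cultured 12 h in RPMI with 10% FBS. Medium then replaced with 5% FBS-RPMI containing test concentrations, 22 h incubation. MTS added and reduction read 2 h later by absorbance at 492 nm, with 690 nm as background.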

[2] = tested on: THP-1; assay: Cytotoxicity against human THP1 cells; assay type: functional, cell-based
[3] = Cytotoxicity against mouse JB6Cl41 cells; assay type: functional, cell-based; conditions: JB6 Cl41
[4] = Decrease in UVB induced AP1 dependent transcription in mouse JB6 Cl41 cells at 0.7 ug/ml by luciferase assay; assay type: functional; design: scale not given: the % may be the effect or the level left
Summary of the method: (§1)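 JB6-LucAP-1 reporter cells activated with EGF (10 ng/mL), TPA (20 ng/mL) or UVB (4 kJ/m2), plated at 6 × 10^3/well in 5% FBS/MEM and kept 24 h. Compound added in 0.1% FBS-MEM for 24 h. Cells lysed 1 h at room temperature, then luciferase luminescence read. Two independent experiments, five samples per concentration.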

[5] = Decrease in TPA induced AP1 dependent transcription in mouse JB6 Cl41 cells at 1.1 ug/ml by luciferase assay; assay type: functional; design: scale not given: the % may be the effect or the level left; summary of the method: as §1
[6] = Decrease in EGF induced AP1 dependent transcription in mouse […] cells at 1.1 ug/ml by luciferase assay; assay type: functional; design: scale not given: the % may be the effect or the level left; summary of the method: as §1
[7] = Decrease in EGF induced NFKappaB dependent transcription in mouse JB6 Cl41 cells at 0.7 ug/ml by luciferase assay; assay type: functional; design: scale not given: the % may be the effect or the level left
Summary of the method: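 JB6-LucNF-κB reporter cells activated with EGF (10 ng/mL), plated at 6 × 10^3/well in 5% FBS/MEM and kept 24 h. Compound added in 0.1% FBS-MEM for 24 h. Cells lysed 1 h at room temperature, then luciferase luminescence read. Two independent experiments, five samples per concentration.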

[8] = Inhibition EGF induced mouse JB6 P+Cl41 cells colony formation in soft agar; assay type: functional
Summary of the method: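 JB6 P+ Cl41 cells (8 × 10^3/mL) activated with EGF (10 ng/mL), in 0.33% BME agar with 10% FBS over a 0.5% BME agar layer, compound in both layers. Kept 1 week at 37 °C, 5% CO2. Colonies scored by microscopy and INCC50 derived. Two independent experiments in triplicate.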

[9] = Increase in p53 dependent transcription in mouse JB6 Cl41 cells at 1.8 ug/ml by luciferase assay; assay type: functional
Summary of the method: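 JB6-Lucp53 reporter cells, not activated, plated at 6 × 10^3/well in 5% FBS/MEM and kept 24 h. Compound added in 0.1% FBS-MEM for 24 h. Cells lysed 1 h at room temperature, then luciferase luminescence read. Two independent experiments, five samples per concentration.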

## CO[C@@H]1[C@@H](O)[C@H](O[C@@H]2[C@@H](O)[C@H](O[C@H]3[C@H](O)[C@@H](O[C@@H]4OC[C@@H](O)[C@H](O)[C@H]4O)[C@H](O[C@H]4[C@H](OC5CC[C@]6(C)[C@H]7CCC89C(=O)O[C@@](C)(CCCC(C)C)C8[C@@H](OC(C)=O)C[C@@]9(C)C7=CC[C@H]6C5(C)C)OC[C@@H](OS(=O)(=O)[O-])[C@@H]4O)O[C@@H]3C)OC[C@H]2O)O[C@H](CO)[C@H]1O.[Na+] (stereo partly specified) [FRONDOSIDE A]
[1]
  IC50: 2.1 µg/mL
[2]
  IC50: 4.5 µg/mL
[3]
  IC50: 5.9 µg/mL
[4]
  Activity: 41%
[5]
  Activity: 20%
[6]
  Activity: 51%
[7]
  Activity: 37%
[8]
  INCC50: 0.8 µg/mL
[9]
  Activity: 39%

## C=C(C)CCC[C@]1(C)OC(=O)C23CC[C@H]4C(=CC[C@H]5C(C)(C)C(O[C@@H]6OC[C@@H](OS(=O)(=O)[O-])[C@H](O)[C@H]6O[C@@H]6O[C@H](CO)[C@@H](O[C@@H]7O[C@H](CO)[C@@H](O)[C@H](O[C@@H]8O[C@H](CO)[C@@H](O)[C@H](OC)[C@H]8O)[C@H]7O)[C@H](O)[C@H]6O[C@@H]6OC[C@@H](O)[C@H](O)[C@H]6O)CC[C@]45C)[C@]2(C)C[C@H](OC(C)=O)C31.[Na+] (stereo partly specified) [OKHOTOSIDE B1]
[1]
  IC50: 34 µg/mL

## C=C(C)CCC[C@]1(C)OC(=O)C23CC[C@H]4C(=CC[C@H]5C(C)(C)C(O[C@@H]6OC[C@@H](OS(=O)(=O)[O-])[C@H](O)[C@H]6O[C@@H]6O[C@H](CO)[C@@H](O[C@@H]7O[C@H](COS(=O)(=O)[O-])[C@@H](O)[C@H](O[C@@H]8O[C@H](CO)[C@@H](O)[C@H](OC)[C@H]8O)[C@H]7O)[C@H](O)[C@H]6O[C@@H]6OC[C@@H](O)[C@H](O)[C@H]6O)CC[C@]45C)[C@]2(C)C[C@H](OC(C)=O)C31.[Na+].[Na+] (stereo partly specified) [OKHOTOSIDE B2]
[1]
  IC50: 13 µg/mL
